ABHD4 inh: ABHD4 inhibitors, primary screen, biochemical, fluorescence polarization, mouse; purified mABHD4, FP-Rh probe fluorescence polarization; inhibition, % at 8.92 µM; (Lyso)-N-acylphosphatidylethanolamine lipase (Mus musculus), Q8VD66; actives 0.54% (n = 370,000);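 active = inhibition exceeding the mean over every tested compound plus 3 SD, cut at about 30% in these data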;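 note: 0% = plate median of compound wells and 100% = S159A mutant with DMSO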
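Material: mouse ABHD4 enzyme, wild type; Benchmarks: S159A mutant high control, sample median low control; Buffer or medium: HEPES pH 7.0, NaCl, Pluronic buffer; Signal: fluorescence polarization; Read-out: percent inhibition of probe binding, normalized to plate controls; Timing: pre-incubation 45 min, probe exposure 60 min, at 25 °C; Dosing: 8.92 µM, single dose.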
SIAE inh: human SIAE inhibitors, primary screen, biochemical, fluorescence polarization, FP-Rh probe, 1536-well HTS. AID 1053197, 2014. SIAE FP-Rh probe binding. Sialate O-acetylesterase (Homo sapiens), Q9HAT2. inhibition, % at 9.66 µM. actives 0.69% (n = 370,000);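 active = inhibition above a cutoff: mean of compounds within the control limits plus 3 SD of those, cut at about 17% in these data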;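 note: 0% = plate median of compound wells and 100% = probe without SIAE protein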
TCR CD3 inh: inhibitors of human TCR-CD3 interaction, primary screen, biochemical, fluorescence, TAMRA-labeled TCR probe. AID 651800, 2012. inhibition, % at 9.4 µM. actives 0.37% (n = 360,000). T-cell receptor (TCR); in the data active = inhibition above about 19%;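 note: recombinant mutant TCR 2C K166C tagged with TAMRA read by polarization; 0% = receptor in buffer alone and 100% = receptor with positive control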
HTRA1 inhibitor: HTRA1 serine protease inhibitors, primary screen, biochemical, fluorescence polarization, HTS. AID 504803, 2011. actives 0.5% (n = 340,000). Q92743. recombinant HTRA1, FP-rhodamine activity-based probe. inhibition, % at 5.96 µM; in the data active = inhibition above about 36%;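 note: 0% = enzyme with DMSO and 100% = wells lacking enzyme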
Target sequence (Q92743 whole entry, looked up): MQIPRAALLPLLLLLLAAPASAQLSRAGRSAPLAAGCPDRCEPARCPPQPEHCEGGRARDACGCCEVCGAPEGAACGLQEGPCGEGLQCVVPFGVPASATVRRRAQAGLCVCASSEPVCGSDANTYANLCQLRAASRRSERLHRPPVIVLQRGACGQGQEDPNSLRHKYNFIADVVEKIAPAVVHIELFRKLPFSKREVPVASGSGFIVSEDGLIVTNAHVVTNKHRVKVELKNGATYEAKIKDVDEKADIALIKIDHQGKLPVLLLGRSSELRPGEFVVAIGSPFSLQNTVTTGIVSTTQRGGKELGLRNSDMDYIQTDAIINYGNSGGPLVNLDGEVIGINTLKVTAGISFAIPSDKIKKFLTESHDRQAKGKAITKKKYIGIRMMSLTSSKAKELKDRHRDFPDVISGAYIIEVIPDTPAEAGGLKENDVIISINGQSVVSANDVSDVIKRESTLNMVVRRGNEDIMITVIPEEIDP
PRMT1 FP inh: PRMT1 methyltransferase inhibitors, primary screen, biochemical, fluorescence polarization; Protein arginine N-methyltransferase 1 (Homo sapiens), Q99873; recombinant PRMT1, activity-based probe fluorescence polarization; inhibition, % at 2.79 µM; actives 1.3% (n = 370,000);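 active = inhibition above about 21% made by adding two undisclosed values, limit read from the data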
rCAG RNA binder: binders of r(CAG) RNA repeats, primary screen, biochemical, fluorescence. actives 1.3% (n = 370,000). r(CAG) RNA repeat, TO-PRO-1 dye displacement fluorescence. inhibition, % at 3 µM;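 active = inhibition above the plate cutoff, the mean of all test compounds on that plate plus 3 SD, cut at about 35% in these data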;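 note: 0% = DMSO alone and 100% = 100 µM mitoxantrone as full dye displacement; higher means more dye released from RNA so lower well fluorescence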
* hit, by the source's call; nt = not tested or not shown. An excerpt weighted towards active compounds, which were near 3.5% of everything screened.

SMILES	ABHD4 inh	SIAE inh	TCR CD3 inh	HTRA1 inhibitor	PRMT1 FP inh	rCAG RNA binder
O=C(CSc1nc2ccc([N+](=O)[O-])cc2[nH]1)c1ccc2ccccc2c1	-25.9	-30.9	4.8	-56.7	-2.3	37.0*
O=C(Nc1cccc(F)c1)/C(=C\c1ccco1)NC(=O)c1ccco1	11.9	2.3	2.9	-3.9	23.9*	24.8
Cc1c(NS(=O)(=O)c2cc3c(cc2Br)CCN3C(=O)C2CC2)c(=O)n(-c2ccccc2)n1C	7.0	3.5	nt	nt	-0.7	8.5
COC(=O)[C@@]12CCCCC3=C1N(CCC3)C(=O)[C@H]2CC(=O)NCC1CCCCC1	2.2	-1.9	nt	nt	0.0	-1.8
O=C(CCNc1ccc(Cc2ccncc2)cc1)c1ccc([N+](=O)[O-])cc1	14.1	6.5	-2.4	-3.2	36.1*	0.1
Cc1ccc(CNC(=O)c2cn(C)c(=O)c3c2c2ccccc2n3C)o1	-3.1	-4.2	-1.9	8.3	22.4*	2.6
CCC1(C(=O)c2ccc(Cl)cc2)C2c3ccccc3OC(=O)C21C(=O)Nc1ccccc1 (stereo not drawn)	-9.6	4.2	4.2	-22.2	3.5	40.2*
COC(=O)[C@]12C[C@H](CC(=O)NCCc3ccccc3OC)C(=O)N(Cc3cccc4ccccc34)C1=C[C@H](C1CCCC1)O[C@@H]2C	-7.5	-3.8	nt	nt	-6.8	9.7
CC(=NNC(=S)N1CCCCC1)c1ccccn1	6.4	1.1	4.9	7.1	2.8	2.5
NC(=O)c1ccc(NC(=O)CSC(=O)c2ccccc2)cc1	-2.5	-5.3	3.8	12.1	35.9*	3.3
Cn1c(=O)c(=O)n(C)c2cc(S(=O)(=O)N3CCN(c4ccccc4Cl)CC3)ccc21	3.2	2.0	nt	nt	-5.0	6.2
CC(=O)Nc1ccc(S(=O)(=O)NCc2ccc3[nH]c(C)cc3c2)cc1	-19.3	1.8	1.3	8.0	1.7	19.8
O=C(NN=Cc1ccc(-c2ccccc2)cc1)c1cc(-c2ccc(Cl)cc2)n[nH]1	-10.8	-0.9	nt	nt	-3.8	9.6
CCCCCCCCN1C(=O)[C@@H](CC(=O)NCc2cccs2)C[C@@]2(C(=O)OC)C1=C[C@H](C(C)C)O[C@@H]2C1CC1	-8.0	3.0	nt	nt	0.9	9.5
Cc1c(/C=C(\CC(=O)O)c2nc3ccccc3s2)cc(C#N)n1C	0.8	-2.0	-3.9	-1.8	2.2	9.7
Nc1ncnc2c1ncn2[C@@H]1O[C@H](C(=O)NS(=O)(=O)c2cccc(F)c2)[C@@H](O)[C@H]1O	-8.8	-3.5	-4.2	nt	5.9	2.4
CCC(=O)N(c1ccccc1)C1CCN(C(=O)C(Cc2ccccc2)NC(C)=O)CC1 (stereo not drawn)	0.0	2.9	nt	nt	2.2	-1.1
COP(=O)(OC)C(NC(=O)OCc1ccccc1)C(C)C (stereo not drawn)	1.9	5.2	nt	nt	-3.3	0.5
COCCOC(=O)N(C)C[C@@H]1OCCCC[C@H](C)Oc2ccc(NC(=O)Nc3ccccc3)cc2C(=O)N([C@@H](C)CO)C[C@H]1C	2.0	0.2	nt	nt	-4.4	nt
Cc1ccc(/C=C2/SC(=S)N(C3CCCCC3)C2=O)o1	18.2	8.6	-5.6	25.2	13.5	55.4*
CC(=O)OCC1=C(C(=O)O)N2C(=O)C(NC(=O)Cn3nc(C(F)F)c(Cl)c3C)C2SC1 (stereo not drawn)	4.8	1.1	5.3	-19.2	20.0	15.5
CNC(=O)C1(CC(C)C)C=CCN1C(C)=O (stereo not drawn)	0.4	17.2*	-4.2	2.0	-4.0	-2.1
CCc1nnc(NC(=O)c2ccc(S(=O)(=O)N3CCCC(C)C3)cc2)o1 (stereo not drawn)	0.7	4.2	-2.3	2.2	-1.5	11.5
Cc1sc(N)c(C(=O)c2ccccc2)c1C	1.7	-1.0	-5.2	nt	41.3*	7.1
O=C1CCN2C=Nc3cccc4ccc1c2c34	12.8	3.6	0.6	5.3	124.0*	-426.2
SMILES	ABHD4 inh	SIAE inh	TCR CD3 inh	HTRA1 inhibitor	PRMT1 FP inh	rCAG RNA binder
Cc1ccc(-c2nc3sc(C#N)c(N)n3c(=O)c2C#N)cc1	-6.3	8.2	3.3	-3.4	81.0*	32.4
O=C(Nc1ccc(Nc2cccnc2)cc1)c1c[nH]c2ccccc12	41.6*	12.7	0.0	nt	7.5	11.3
COC(=O)c1ccc(NCc2cc(O)ccc2O)cc1O	23.0	6.0	1.3	5.9	23.1*	3.4
CC(=O)N1CCN(c2cc(C)nc3nc(C)nn23)CC1	3.6	5.5	nt	nt	-2.8	4.6
CCN1/C(=C/c2ccc3cc(C)ccc3[n+]2CC)Sc2ccc3sccc3c21	nt	nt	nt	-7.8	nt	nt
Cc1ccc(CC(=O)NNC(=O)c2ccncc2)cc1C	-0.3	0.5	-8.6	-2.4	23.8*	0.1
Cc1ccc(-c2cc(-c3nnc(SCC(=O)N4CCOCC4)n3N)[nH]n2)cc1	2.6	-2.3	nt	nt	0.0	0.8
CSc1nsc(/C=C/Nc2ccc(C(=O)O)cc2)c1C#N	-4.2	-18.9	2.1	-17.3	-2.4	46.3*
CCOc1ccc(/C=C2\CCC(C3CCCC3)C2=O)cc1 (stereo not drawn)	-15.8	-6.6	-8.6	5.0	8.9	-2.4
Cc1cc(N)ccc1N1CCCC1	nt	nt	nt	81.5*	nt	nt
COc1ccc(/C=C/C(=O)c2ccc(OC)cc2OC)cc1	6.2	-2.2	4.6	-17.2	0.0	-4.7
CCN1Cc2nnn(Cc3ccc(C)cc3)c2-c2ccccc2S1(=O)=O	1.0	-2.4	nt	nt	1.7	-0.4
CCOC(=O)c1cccc(NC(=O)CN(C)S(=O)(=O)c2ccc(C)c(C)c2)c1	-9.2	-5.0	nt	nt	7.6	3.0
Cc1cccc(-c2cccc3c4c([nH]c23)[C@@H]2C[C@H](N(C)C(=O)Nc3ccccc3C)[C@H]([C@H](C)O)C(=O)N2CC4)c1	-12.4	2.9	nt	nt	-0.6	15.1
Cc1ccc(Nc2nnc(SCC(=O)c3ccc(O)cc3O)s2)cc1	9.6	8.2	-7.0	-18.5	-0.7	56.0*
CCC(=O)OCOc1ccc(/C=C2/CCC(CN(C)C)C2=O)cc1 (stereo not drawn)	-7.3	-14.7	6.0	-15.2	36.7*	6.7
N=C1/C(=C/c2ccc(-c3cccc(C(=O)O)c3)o2)C(=O)N=C2SC=C(c3ccccc3)N12	4.6	-30.8	13.2	-25.6	18.4	81.3*
COC(=O)C1=C(C)N(CCCC(=O)O)C(=O)NC1c1cc2c(cc1[N+](=O)[O-])OCO2 (stereo not drawn)	16.7	7.8	-0.8	2.7	27.2*	11.1

Screening results from PubChem.
